# Test results as given in PMC3902791 (Molecular imaging and biology : MIB : the official …, 2012).
# Read-outs that look alike come from different tables or passages of the source.
# Design: species or system human
# Method in brief: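 Organ time–activity curves came from whole-body scan VOI data. These were fitted mono-exponentially in five animals; in the sixth, with two scans, a linear fit to the log values was used. Time-integrated activity coefficients were scaled by the ratio of body-mass-normalised human to CT-derived macaque organ masses. Intestinal values were split in thirds across small intestine, ULI and LLI. Organ doses (mSv/MBq) were computed per animal with the OLINDA/EXM 1.1 adult male model.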
compound,measurement,setting,value
"O=C(O)C[18F] [^18F-FACE, ^18F-fluoroacetate]","Organ dose to adult human model, Lungs","from animal 2, male",0.010 mSv/MBq
same,"Organ dose to adult human model, Muscle","from animal 2, male",0.010 mSv/MBq
same,"Organ dose to adult human model, Osteogenic cells","from animal 2, male",0.014 mSv/MBq
same,"Organ dose to adult human model, Pancreas","from animal 2, male",0.014 mSv/MBq
same,"Organ dose to adult human model, Red marrow","from animal 2, male",0.011 mSv/MBq
same,"Organ dose to adult human model, Skin","from animal 2, male",0.007 mSv/MBq
same,"Organ dose to adult human model, Small intestine","from animal 2, male",0.045 mSv/MBq
same,"Organ dose to adult human model, Spleen","from animal 2, male",0.011 mSv/MBq
same,"Organ dose to adult human model, Stomach wall","from animal 2, male",0.013 mSv/MBq
same,"Organ dose to adult human model, Testes","from animal 2, male",0.009 mSv/MBq
same,"Organ dose to adult human model, Thymus","from animal 2, male",0.010 mSv/MBq
same,"Organ dose to adult human model, Thyroid","from animal 2, male",0.009 mSv/MBq
same,"Organ dose to adult human model, ULI wall (upper large intestine)","from animal 2, male",0.071 mSv/MBq
same,"Organ dose to adult human model, Urinary bladder wall","from animal 2, male",0.015 mSv/MBq
same,"Dose to adult human model, Total body","from animal 3, male",0.012 mSv/MBq
same,"ED effective dose, adult human model","from animal 3, male",0.028 mSv/MBq
same,"EDE effective dose equivalent, adult human model","from animal 3, male",0.030 mSv/MBq
same,"Organ dose to adult human model, Adrenals","from animal 3, male",0.013 mSv/MBq
same,"Organ dose to adult human model, Brain","from animal 3, male",0.009 mSv/MBq
same,"Organ dose to adult human model, Breasts","from animal 3, male",0.008 mSv/MBq
same,"Organ dose to adult human model, Gallbladder wall","from animal 3, male",0.017 mSv/MBq
same,"Organ dose to adult human model, Heart wall","from animal 3, male",0.020 mSv/MBq
same,"Organ dose to adult human model, Kidneys","from animal 3, male",0.034 mSv/MBq
same,"Organ dose to adult human model, LLI wall (lower large intestine)","from animal 3, male",0.120 mSv/MBq
same,"Organ dose to adult human model, Liver","from animal 3, male",0.014 mSv/MBq
same,"Organ dose to adult human model, Lungs","from animal 3, male",0.010 mSv/MBq
same,"Organ dose to adult human model, Muscle","from animal 3, male",0.011 mSv/MBq
same,"Organ dose to adult human model, Osteogenic cells","from animal 3, male",0.016 mSv/MBq
same,"Organ dose to adult human model, Pancreas","from animal 3, male",0.014 mSv/MBq
same,"Organ dose to adult human model, Red marrow","from animal 3, male",0.012 mSv/MBq
same,"Organ dose to adult human model, Skin","from animal 3, male",0.008 mSv/MBq
same,"Organ dose to adult human model, Small intestine","from animal 3, male",0.055 mSv/MBq
same,"Organ dose to adult human model, Spleen","from animal 3, male",0.012 mSv/MBq
same,"Organ dose to adult human model, Stomach wall","from animal 3, male",0.014 mSv/MBq
same,"Organ dose to adult human model, Testes","from animal 3, male",0.010 mSv/MBq
same,"Organ dose to adult human model, Thymus","from animal 3, male",0.010 mSv/MBq
same,"Organ dose to adult human model, Thyroid","from animal 3, male",0.010 mSv/MBq
same,"Organ dose to adult human model, ULI wall (upper large intestine)","from animal 3, male",0.088 mSv/MBq
same,"Organ dose to adult human model, Urinary bladder wall","from animal 3, male",0.017 mSv/MBq
same,"Dose to adult human model, Total body","from animal 4, female",0.008 mSv/MBq
same,"ED effective dose, adult human model","from animal 4, female",0.016 mSv/MBq
same,"EDE effective dose equivalent, adult human model","from animal 4, female",0.019 mSv/MBq
same,"Organ dose to adult human model, Adrenals","from animal 4, female",0.010 mSv/MBq
same,"Organ dose to adult human model, Brain","from animal 4, female",0.005 mSv/MBq
same,"Organ dose to adult human model, Breasts","from animal 4, female",0.005 mSv/MBq
same,"Organ dose to adult human model, Gallbladder wall","from animal 4, female",0.040 mSv/MBq
same,"Organ dose to adult human model, Heart wall","from animal 4, female",0.027 mSv/MBq
same,"Organ dose to adult human model, Kidneys","from animal 4, female",0.026 mSv/MBq
same,"Organ dose to adult human model, LLI wall (lower large intestine)","from animal 4, female",0.060 mSv/MBq
same,"Organ dose to adult human model, Liver","from animal 4, female",0.032 mSv/MBq
same,"Organ dose to adult human model, Lungs","from animal 4, female",0.007 mSv/MBq
same,"Organ dose to adult human model, Muscle","from animal 4, female",0.007 mSv/MBq
same,"Organ dose to adult human model, Osteogenic cells","from animal 4, female",0.010 mSv/MBq
same,"Organ dose to adult human model, Ovaries","from animal 4, female",0.013 mSv/MBq
same,"Organ dose to adult human model, Pancreas","from animal 4, female",0.010 mSv/MBq
same,"Organ dose to adult human model, Red marrow","from animal 4, female",0.007 mSv/MBq
same,"Organ dose to adult human model, Skin","from animal 4, female",0.005 mSv/MBq
same,"Organ dose to adult human model, Small intestine","from animal 4, female",0.029 mSv/MBq
same,"Organ dose to adult human model, Spleen","from animal 4, female",0.008 mSv/MBq
same,"Organ dose to adult human model, Stomach wall","from animal 4, female",0.009 mSv/MBq
same,"Organ dose to adult human model, Thymus","from animal 4, female",0.007 mSv/MBq
same,"Organ dose to adult human model, Thyroid","from animal 4, female",0.006 mSv/MBq
same,"Organ dose to adult human model, ULI wall (upper large intestine)","from animal 4, female",0.045 mSv/MBq
same,"Organ dose to adult human model, Urinary bladder wall","from animal 4, female",0.014 mSv/MBq
same,"Organ dose to adult human model, Uterus","from animal 4, female",0.011 mSv/MBq
same,"Dose to adult human model, Total body","from animal 5, female",0.010 mSv/MBq
same,"ED effective dose, adult human model","from animal 5, female",0.018 mSv/MBq
same,"EDE effective dose equivalent, adult human model","from animal 5, female",0.021 mSv/MBq
same,"Organ dose to adult human model, Adrenals","from animal 5, female",0.012 mSv/MBq
same,"Organ dose to adult human model, Brain","from animal 5, female",0.008 mSv/MBq
same,"Organ dose to adult human model, Breasts","from animal 5, female",0.008 mSv/MBq
same,"Organ dose to adult human model, Gallbladder wall","from animal 5, female",0.036 mSv/MBq
same,"Organ dose to adult human model, Heart wall","from animal 5, female",0.015 mSv/MBq
same,"Organ dose to adult human model, Kidneys","from animal 5, female",0.042 mSv/MBq
same,"Organ dose to adult human model, LLI wall (lower large intestine)","from animal 5, female",0.062 mSv/MBq
same,"Organ dose to adult human model, Liver","from animal 5, female",0.015 mSv/MBq
same,"Organ dose to adult human model, Lungs","from animal 5, female",0.009 mSv/MBq
same,"Organ dose to adult human model, Muscle","from animal 5, female",0.010 mSv/MBq
same,"Organ dose to adult human model, Osteogenic cells","from animal 5, female",0.014 mSv/MBq
same,"Organ dose to adult human model, Ovaries","from animal 5, female",0.017 mSv/MBq
same,"Organ dose to adult human model, Pancreas","from animal 5, female",0.013 mSv/MBq
same,"Organ dose to adult human model, Red marrow","from animal 5, female",0.010 mSv/MBq
same,"Organ dose to adult human model, Skin","from animal 5, female",0.007 mSv/MBq
same,"Organ dose to adult human model, Small intestine","from animal 5, female",0.031 mSv/MBq
same,"Organ dose to adult human model, Spleen","from animal 5, female",0.011 mSv/MBq
same,"Organ dose to adult human model, Stomach wall","from animal 5, female",0.012 mSv/MBq
same,"Organ dose to adult human model, Thymus","from animal 5, female",0.009 mSv/MBq
same,"Organ dose to adult human model, Thyroid","from animal 5, female",0.009 mSv/MBq
same,"Organ dose to adult human model, ULI wall (upper large intestine)","from animal 5, female",0.047 mSv/MBq
same,"Organ dose to adult human model, Urinary bladder wall","from animal 5, female",0.017 mSv/MBq
same,"Organ dose to adult human model, Uterus","from animal 5, female",0.014 mSv/MBq
same,"Dose to adult human model, Total body","from animal 6, female",0.012 mSv/MBq
same,"ED effective dose, adult human model","from animal 6, female",0.018 mSv/MBq
same,"EDE effective dose equivalent, adult human model","from animal 6, female",0.019 mSv/MBq
same,"Organ dose to adult human model, Adrenals","from animal 6, female",0.013 mSv/MBq
same,"Organ dose to adult human model, Brain","from animal 6, female",0.010 mSv/MBq
same,"Organ dose to adult human model, Breasts","from animal 6, female",0.009 mSv/MBq
same,"Organ dose to adult human model, Gallbladder wall","from animal 6, female",0.016 mSv/MBq
same,"Organ dose to adult human model, Heart wall","from animal 6, female",0.017 mSv/MBq
same,"Organ dose to adult human model, Kidneys","from animal 6, female",0.026 mSv/MBq
same,"Organ dose to adult human model, LLI wall (lower large intestine)","from animal 6, female",0.052 mSv/MBq
same,"Organ dose to adult human model, Liver","from animal 6, female",0.017 mSv/MBq
same,"Organ dose to adult human model, Lungs","from animal 6, female",0.011 mSv/MBq
same,"Organ dose to adult human model, Muscle","from animal 6, female",0.011 mSv/MBq
same,"Organ dose to adult human model, Osteogenic cells","from animal 6, female",0.017 mSv/MBq
same,"Organ dose to adult human model, Ovaries","from animal 6, female",0.018 mSv/MBq
same,"Organ dose to adult human model, Pancreas","from animal 6, female",0.014 mSv/MBq
same,"Organ dose to adult human model, Red marrow","from animal 6, female",0.011 mSv/MBq
same,"Organ dose to adult human model, Skin","from animal 6, female",0.009 mSv/MBq
same,"Organ dose to adult human model, Small intestine","from animal 6, female",0.029 mSv/MBq
same,"Organ dose to adult human model, Spleen","from animal 6, female",0.013 mSv/MBq
same,"Organ dose to adult human model, Stomach wall","from animal 6, female",0.013 mSv/MBq
same,"Organ dose to adult human model, Thymus","from animal 6, female",0.011 mSv/MBq
same,"Organ dose to adult human model, Thyroid","from animal 6, female",0.011 mSv/MBq
same,"Organ dose to adult human model, ULI wall (upper large intestine)","from animal 6, female",0.040 mSv/MBq
same,"Organ dose to adult human model, Urinary bladder wall","from animal 6, female",0.021 mSv/MBq
same,"Organ dose to adult human model, Uterus","from animal 6, female",0.016 mSv/MBq
